Molecules are shown by their SMILES.

Series [1] addresses T1, Muscarinic acetylcholine receptor M1 (Homo sapiens) (UniProt P11229).
T1 sequence (whole entry): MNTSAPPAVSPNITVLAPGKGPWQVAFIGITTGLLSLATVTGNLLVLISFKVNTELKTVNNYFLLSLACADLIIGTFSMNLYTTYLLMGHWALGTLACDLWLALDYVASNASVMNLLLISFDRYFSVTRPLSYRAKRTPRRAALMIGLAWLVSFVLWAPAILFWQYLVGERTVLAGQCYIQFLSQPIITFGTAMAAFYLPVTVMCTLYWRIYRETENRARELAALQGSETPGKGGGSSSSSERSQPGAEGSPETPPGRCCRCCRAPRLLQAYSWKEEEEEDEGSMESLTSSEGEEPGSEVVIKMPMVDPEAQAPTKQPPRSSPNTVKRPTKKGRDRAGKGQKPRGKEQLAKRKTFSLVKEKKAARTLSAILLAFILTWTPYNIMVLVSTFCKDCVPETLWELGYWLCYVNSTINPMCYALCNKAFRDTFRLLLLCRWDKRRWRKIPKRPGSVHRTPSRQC
The series is described as follows: Allosteric modulation of human muscarinic M1 receptor expressed in CHO cells assessed as effect on acetylcholine-induced calcium mobilization by FLIPR assay relative to 1-Biphenyl-4-ylmethyl-4-oxo-1,4-dihydro-quinoline-3-carboxylic acid. Type of series: functional, cell-based.

Series [2] addresses T1, Muscarinic acetylcholine receptor M1 (Homo sapiens). The series is described as follows: Allosteric modulation of human muscarinic M1 receptor expressed in CHO cells assessed as effect on acetylcholine-induced calcium mobilization by FLIPR assay. It is filed as functional, cell-based. The method in brief: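 Human M1-expressing CHO cells; test compound added with an EC20 concentration of acetylcholine; calcium mobilization read on FLIPR384. Inflection point (IP) derived; percent max is the maximum potentiated EC20 response. Values are the mean of at least two experiments; interassay variability ±30% for IP unless otherwise noted.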

Series [3] shares this target. The series is described as follows: Potentiation of human muscarinic M1 receptor expressed in CHO cells assessed as effect on acetylcholine-induced calcium mobilization by FLIPR assay at 30 uM.
A short description of series [4]: Plasma concentration in Sprague-Dawley rat at 10 mg/kg, po after 2 hrs.
The nature of series [5]: Drug level Sprague-Dawley rat brain at 10 mg/kg, po after 2 hrs.
Series [6] in a line: Ratio of drug level in brain to plasma Sprague-Dawley rat at 10 mg/kg, po after 2 hrs.
Series [7] is described as follows: Drug level Sprague-Dawley rat cerebrospinal fluid at 10 mg/kg, po after 2 hrs.

Take `O=C(O)c1cn(Cc2cnc(-c3ccccc3)nc2)c2c(F)cccc2c1=O`: the maximal effect (Emax) in series [1] was 88%. In addition, the IP in series [2] was found to be 4000 nM.
Regarding `Nc1cccc(-c2ccc(Cn3cc(C(=O)O)c(=O)c4cccc(F)c43)nc2)c1`, the IP in series [2] amounted to 21 nM. Besides, in series [3], the fold change (FC) amounted to 45.
As to `CS(=O)(=O)c1cccc(-c2ccc(Cn3cc(C(=O)O)c(=O)c4cccc(F)c43)cn2)c1`, the IP in series [2] amounted to 28 nM. Besides, the concentration at 2 h came to 0.382 µM in series [4] and 154 nM in series [5]. Besides, the partition ratio (Kp) at 2 h in series [6] came to 0.4.
With `O=C(O)c1cn(Cc2ccc(-c3ccc(Cl)nc3)nc2)c2c(F)cccc2c1=O`, the IP in series [2] turned out to be 169 nM.
For the molecule `CS(=O)(=O)c1ccccc1-c1ccc(Cn2cc(C(=O)O)c(=O)c3cccc(F)c32)nc1`, the IP in series [2] came to 97 nM.
On the same count and under the same terms, then `CS(=O)(=O)c1cccc(-c2ccc(Cn3cc(C(=O)O)c(=O)c4cccc(F)c43)nn2)c1`, with 1540 nM; and `Nc1cccc(-c2ccc(Cn3cc(C(=O)O)c(=O)c4cccc(F)c43)cn2)c1`, with 21 nM.
On to `Cn1cc(-c2ccc(Cn3cc(C(=O)O)c(=O)c4cccc(F)c43)nc2)cn1`, for which the IP in series [2] amounted to 160 nM. The concentration at 2 h was found to be 33.3 µM in series [4], 430 nM in series [5] and 40 nM in series [7]. Besides, in series [6], the partition ratio (Kp) at 2 h worked out at 0.03. For the same molecule, the fold change (FC) in series [3] turned out to be 37.
With `O=C(O)c1cn(Cc2ccc(-c3ccnc(Cl)c3)cn2)c2c(F)cccc2c1=O`, the IP in series [2] came to 169 nM.
Still for that read-out and setting: for `O=C(O)c1cn(Cc2ccc(-c3ccc4[nH]ccc4c3)nc2)c2c(F)cccc2c1=O` the value was 65 nM; for `O=C(O)c1cn(Cc2ccc(-c3cncc(F)c3)cn2)c2c(F)cccc2c1=O`, 680 nM.
For the molecule `O=C(O)c1cn(Cc2ccc(-c3ccccc3)cn2)c2c(F)cccc2c1=O`, the Emax in series [1] is 80%. Moreover, the IP in series [2] was found to be 153 nM. In addition, in series [3], the fold change (FC) came to 37.
As for `O=C(O)c1cn(Cc2ccc(-c3ccc4[nH]ccc4c3)cn2)c2c(F)cccc2c1=O`, in series [2], the IP stood at 57 nM.
With `CS(=O)(=O)c1ccc(-c2ccc(Cn3cc(C(=O)O)c(=O)c4cccc(F)c43)nc2)cc1`, in series [2], the IP was 260 nM. The fold change (FC) in series [3] amounted to 33.
As to `O=C(O)c1cn(Cc2ccc(-c3ccccc3)nn2)c2c(F)cccc2c1=O`, the Emax in series [1] stood at 97%. In addition, the IP in series [2] turned out to be 390 nM.
Regarding `O=C(O)c1cn(Cc2ccc(-c3ccc(F)cc3)nn2)c2c(F)cccc2c1=O`, in series [2], the IP is 466 nM.
On the same count and under the same terms, then `CN(C)c1cccc(-c2ccc(Cn3cc(C(=O)O)c(=O)c4cccc(F)c43)cn2)c1`, with 130 nM.
As for `O=C(O)c1cn(Cc2ccc(-c3ccc(F)nc3)cn2)c2c(F)cccc2c1=O`, the IP in series [2] is 100 nM. In addition, the concentration at 2 h amounted to 12.8 µM in series [4], 311 nM in series [5] and 97 nM in series [7]. Further, in series [6], the Kp at 2 h was determined as 0.05. Moreover, the fold change (FC) in series [3] stood at 81.
As for `COc1cccc(-c2ccc(Cn3cc(C(=O)O)c(=O)c4cccc(F)c43)nc2)c1`, the IP in series [2] was determined as 89 nM.
The same measure, in the same setting: for `O=C(O)c1cn(Cc2ccc(-c3cccnc3)nn2)c2c(F)cccc2c1=O` the value was 778 nM; for `CN(C)c1cccc(-c2ccc(Cn3cc(C(=O)O)c(=O)c4cccc(F)c43)nc2)c1`, 110 nM; for `O=C(O)c1cn(Cc2ccc(-c3ccc4[nH]ccc4c3)nn2)c2c(F)cccc2c1=O`, 8660 nM.
The same measure, in the same setting: then `COc1ccc(Cn2cc(C(=O)O)c(=O)c3ccccc32)cc1`, with 660 nM.
Turning to `O=C(O)c1cn(Cc2cnc(-c3ccccc3)cn2)c2c(F)cccc2c1=O`, the maximal response (Emax) in series [1] turned out to be 85%. The IP in series [2] is 1300 nM.
For the molecule `Cn1cc(-c2ccc(Cn3cc(C(=O)O)c(=O)c4c(F)ccc(F)c43)nc2)cn1`, the IP in series [2] amounted to 114 nM.
`O=C(O)c1cn(Cc2ccc(-c3cccnc3)cn2)c2c(F)cccc2c1=O`: the IP in series [2] is 370 nM. In addition, the concentration at 2 h in series [4] was determined as 2.79 µM; in series [5], 154 nM; in series [7], 25 nM. In addition, the Kp at 2 h in series [6] was determined as 0.05.
`O=C(O)c1cn(Cc2ccc(-c3ccccc3)nc2)c2c(F)cccc2c1=O`: in series [1], the maximal effect (Emax) was found to be 97%. Further, the IP in series [2] turned out to be 604 nM.
In the case of `CN(C)c1ccc(-c2ccc(Cn3cc(C(=O)O)c(=O)c4cccc(F)c43)nc2)cn1`, the IP in series [2] came out at 82 nM.
On to `O=C(O)c1cn(Cc2ncc(-c3ccccc3)cn2)c2c(F)cccc2c1=O`, for which the maximal response (Emax) in series [1] was found to be 90%. In addition, the IP in series [2] came to 2320 nM.
Regarding `O=C(O)c1cn(Cc2ccc(-c3ccc(F)cc3)cn2)c2c(F)cccc2c1=O`, the IP in series [2] was 67 nM.
The same measure, in the same setting: then `O=C(O)c1cn(Cc2ccc(-c3ccc(F)nc3)nc2)c2c(F)cccc2c1=O`, with 202 nM; and `O=C(O)c1cn(Cc2ccc(-c3cccs3)cn2)c2c(F)cccc2c1=O`, with 150 nM; and `O=C(O)c1cn(Cc2ccc(-c3ccc(F)cc3)nc2)c2c(F)cccc2c1=O`, with 190 nM.
As to `CC(=O)Nc1ccc(-c2ccc(Cn3cc(C(=O)O)c(=O)c4cccc(F)c43)nc2)cc1`, the IP in series [2] came to 78 nM.
Still for that read-out and setting: then `Nc1ccc(-c2ccc(Cn3cc(C(=O)O)c(=O)c4cccc(F)c43)nc2)cn1`, with 200 nM.
With `CS(=O)(=O)c1cccc(-c2ccc(Cn3cc(C(=O)O)c(=O)c4cccc(F)c43)nc2)c1`, the IP in series [2] amounted to 97 nM.

The values above are taken from ChEMBL document CHEMBL1153183, “Pyridine containing M(1) positive allosteric modulators with reduced plasma protein binding” (Bioorg Med Chem Lett, 2010).
